Laboratory results reported in PubChem BioAssay.
The source made the active and inactive calls.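 How the source made its calls, unless noted: active means viability at or below 10% of carrier control in both of two separate runs; inconclusive means viability at or below 10% in only one of the two runs; inactive means the rest.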

Legend:
[1] = Her2 expression decrease, cell viability multiplex – SKBR3 breast tumor cells, AlphaScreen, ATP viability, primary screen (AID 461;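 active means Her2 level under about 52% in both replicate screens, with viability over 70% of control, limit read from the data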;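 on Her2 level: lower value means less Her2 protein in the cells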;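 on viability: percent of carrier control wells set as 100% viability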); settings: SKBR3 Her2 protein level, 18-24 h, measured here: SKBR3 viability, ATP luminescence, at 10 µM
[2] = biological target: Receptor tyrosine-protein kinase erbB-2 (Homo sapiens) (UniProt P04626); experiment: as above; settings: 18-24 h, at 10 µM, stronger effect = lower value
[3] = reduced viability of SK-BR-3 breast cancer cells – cell-based, 24 h, human, pilot screen (AID 572); settings: SK-BR-3 viability, CellTiter-Glo luminescence, at 10 µM, stronger effect = lower value;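 further: compound exposure lasted between 18 and 24 h rather than exactly 24 h; 100% = carrier-treated control wells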
[4] = HUVEC growth inhibition – cell-based, human, primary screen (AID 575;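 active means viability at or below 30% in both replicate assays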;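 further: 100% = median of untreated cell wells with 0.1% DMSO on each plate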); settings: HUVEC proliferation, CellTiter-Glo luminescence, 72 h; at 10 µM; stronger effect = lower value
Procedure, shortened: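 System: primary human umbilical vein endothelial cells; Quantity: 1250 endothelial cells in each well; Buffer or medium: supplemented EBM, 2% fetal bovine serum; Doses: one dose, 10 µM final, 0.1% DMSO; Incubation: 72 h compound incubation; Technique: ATP-based CellTiter-Glo luminescent read; Evaluation: percent of median DMSO-control luminescence; Controls: vehicle and MePR control wells.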

[5] = H69AR cell proliferation blockers – human, duplicate replicates, primary screen (AID 580;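 active means viability at or under a set limit in both replicates, limit being median viability minus 3 SD, cut at about 48% in these data, passing the limit was not always enough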;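 further: 100% = mean luminescence of untreated wells and 0% = no signal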); settings: H69AR lung tumor cells viability, ATP luminescence, 72 h; at 10 µM; stronger effect = lower value
[6] = MRP1 drug-resistance reversers in H69AR cells – cell-based, doxorubicin co-treatment, pilot screen (AID 601;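 active means viability loss from added drug above about 55%, and viability with drug at most 40%, in both replicates, limit read from the data, passing the limit was not always enough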); settings: CellTiter-Glo, 72 h, at 10 µM; for differential viability (reversal): stronger effect = higher value
[7] = yeast transport mutant growth inhibition pilot in 384-well plates, post-Golgi transport modulator project (AID 636; in the data active means inhibition above about 31%); settings: absorbance 615 nm, about 18 h, stronger effect = higher value
[8] = growth suppression of yeast trafficking mutant, preliminary HTS, modulators of trafficking downstream of Golgi apparatus project, 1536-format plate, OD 615 nm (AID 637; in the data active means inhibition above about 30%); settings: yeast transport mutant growth, absorbance 615 nm, 18 h; stronger effect = higher value
[9] = H69AR cells + 2 uM doxorubicin, measured here: viability with 2 uM doxorubicin, stronger effect = lower value
[10] = H69AR cells, compound alone cytotoxicity

Sequence of Receptor tyrosine-protein kinase erbB-2 (Homo sapiens) (P04626 whole entry, looked up): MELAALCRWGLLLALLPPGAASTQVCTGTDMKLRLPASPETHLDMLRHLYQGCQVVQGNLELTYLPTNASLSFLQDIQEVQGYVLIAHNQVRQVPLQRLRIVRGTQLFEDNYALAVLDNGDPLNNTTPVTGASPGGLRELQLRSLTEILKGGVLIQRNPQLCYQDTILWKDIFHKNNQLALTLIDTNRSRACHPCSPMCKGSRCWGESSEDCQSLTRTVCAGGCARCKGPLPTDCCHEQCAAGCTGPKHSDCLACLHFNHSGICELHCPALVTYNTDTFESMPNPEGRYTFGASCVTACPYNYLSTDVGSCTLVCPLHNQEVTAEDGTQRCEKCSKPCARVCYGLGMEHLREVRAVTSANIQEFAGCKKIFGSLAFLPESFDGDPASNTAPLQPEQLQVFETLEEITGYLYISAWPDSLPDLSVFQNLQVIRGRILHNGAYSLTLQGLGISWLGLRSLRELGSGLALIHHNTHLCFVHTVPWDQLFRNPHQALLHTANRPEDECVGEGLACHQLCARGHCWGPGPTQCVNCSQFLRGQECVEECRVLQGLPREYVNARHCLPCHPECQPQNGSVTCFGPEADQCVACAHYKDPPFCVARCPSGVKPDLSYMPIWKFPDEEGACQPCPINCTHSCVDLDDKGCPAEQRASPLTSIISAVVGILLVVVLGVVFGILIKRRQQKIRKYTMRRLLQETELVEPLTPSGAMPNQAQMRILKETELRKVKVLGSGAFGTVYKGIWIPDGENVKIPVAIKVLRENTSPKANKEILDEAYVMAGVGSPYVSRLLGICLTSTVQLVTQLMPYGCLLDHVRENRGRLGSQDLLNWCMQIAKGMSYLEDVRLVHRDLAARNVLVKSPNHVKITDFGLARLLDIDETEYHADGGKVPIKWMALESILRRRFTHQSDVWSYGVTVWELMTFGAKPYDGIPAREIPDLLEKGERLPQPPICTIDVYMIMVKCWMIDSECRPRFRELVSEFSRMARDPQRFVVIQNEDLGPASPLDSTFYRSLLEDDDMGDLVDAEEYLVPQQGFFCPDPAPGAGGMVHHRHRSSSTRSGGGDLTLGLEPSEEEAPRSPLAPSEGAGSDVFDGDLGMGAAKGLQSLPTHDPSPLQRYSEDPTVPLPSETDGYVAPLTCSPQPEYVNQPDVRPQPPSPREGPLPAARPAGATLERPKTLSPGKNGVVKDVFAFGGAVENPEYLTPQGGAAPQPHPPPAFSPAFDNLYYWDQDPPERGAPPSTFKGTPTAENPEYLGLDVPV

SMILES	viability [1]	Her2 level [2]	viability [3]	viability [4]	viability [5]	differential viability (reversal) ([6]; H69AR cells + 2 uM doxorubicin)	viability [6, 9]	viability [6, 10]	inhibition [7]	inhibition [8]
CCCCn1nnc(NC(=O)Cc2ccc(Cl)cc2)n1	112%	134% (inactive)	112% (inactive)	106% (inactive)	90% (inactive)	17.9% (inactive)	72.1%	90%	-3.9% (inactive)	-3.5% (inactive)
Cn1cnc(S(=O)(=O)Nc2ccc(C(F)(F)F)cc2)c1	86%	98.5% (inactive)	86% (inactive)	105% (inactive)	91.7% (inactive)	6.29% (inactive)	85.4%	91.7%	1.41% (inactive)	-11.7% (inactive)
COc1ccc(C)cc1NC(=O)c1nnn(Cc2cccc(F)c2)c1N	85.5%	102% (inactive)	85.5% (inactive)	64.9% (inactive)	82.7% (inactive)	9.66% (inactive)	73%	82.7%	-3.47% (inactive)	-5.9% (inactive)
Cc1onc(-c2c(Cl)cccc2Cl)c1C(N)=O	103%	116% (inactive)	103% (inactive)	100% (inactive)	106% (inactive)	13.6% (inactive)	92.5%	106%	-2.03% (inactive)	-5.08% (inactive)
CN(C=C1C(=O)CC(C)(C)CC1=O)CCN1CCNCC1	120%	102% (inactive)	120% (inactive)	90.3% (inactive)	96% (inactive)	10.2% (inactive)	85.8%	96%	-4.21% (inactive)	2.13% (inactive)
COC(=O)c1c(N)nc(C)n1-c1ccc(OC)cc1	86.5%	91% (inactive)	86.5% (inactive)	95.9% (inactive)	96.1% (inactive)	4.61% (inactive)	91.5%	96.1%	-3.33% (inactive)	-3.77% (inactive)
Cc1n[nH]c(C)c1S(=O)(=O)N1CCN(c2ccccn2)CC1	99.5%	108% (inactive)	99.5% (inactive)	111% (inactive)	103% (inactive)	3.44% (inactive)	99.8%	103%	-0.26% (inactive)	-4.29% (inactive)
CCOc1ccc2[nH]c(=O)c(CN(Cc3nnnn3CCc3ccccc3)CC3CCCO3)cc2c1 (stereo not given)	78.5%	89% (inactive)	78.5% (inactive)	90.6% (inactive)	78.7% (inactive)	21.2% (inactive)	57.5%	78.7%	-5.34% (inactive)	-11.6% (inactive)
c1ccn2c(SCc3cn4ccsc4n3)nnc2c1	104%	93.5% (inactive)	104% (inactive)	104% (inactive)	110% (inactive)	14% (inactive)	95.7%	110%	-8.49% (inactive)	3.49% (inactive)
CCOc1ccccc1C(=O)NCCC(=O)O	95%	112% (inactive)	95% (inactive)	111% (inactive)	96.4% (inactive)	1.32% (inactive)	95.1%	96.4%	-0.66% (inactive)	11.3% (inactive)
CCN(CC)S(=O)(=O)c1ccc(F)cc1	116%	106% (inactive)	116% (inactive)	98.7% (inactive)	93% (inactive)	5.97% (inactive)	87.1%	93%	-8.77% (inactive)	4.13% (inactive)
O=C1CCCc2c1cc(C(=O)NCc1ccco1)c(=O)n2-c1ccc(Cl)cc1	88%	110% (inactive)	88% (inactive)	80.8% (inactive)	93.5% (inactive)	13% (inactive)	80.5%	93.5%	-4.8% (inactive)	-3.39% (inactive)
CCOC(=O)c1sc(C)c2c(=O)n(CC)nnc12	94%	111% (inactive)	94% (inactive)	98.3% (inactive)	103% (inactive)	1.48% (inactive)	102%	103%	-4% (inactive)	-9.52% (inactive)
COc1ccc(-c2nnc(SCC#N)o2)cc1	104%	91.5% (inactive)	104% (inactive)	107% (inactive)	103% (inactive)	13.6% (inactive)	89.1%	103%	-5.47% (inactive)	0.65% (inactive)
Cn1c(=O)[nH]c(=O)c2[nH]c(CN3CCN(C(=O)c4ccco4)CC3)nc21	98.5%	80% (inactive)	98.5% (inactive)	90.3% (inactive)	107% (inactive)	13.8% (inactive)	92.9%	107%	-1.58% (inactive)	0.73% (inactive)
